# Screening results deposited in PubChem BioAssay by several laboratories.
# Only some compounds are listed: those with a hit (about 1.7% of all), similar ones and a draw of the others.
# ZTA DNA inh = counter-screen for EBNA-1 inhibitors: inhibitors of Epstein-Barr virus ZTA; inhibition, % at 11 µM; ZTA-DNA binding, fluorescence polarization; P03206; actives 0.15% (n = 320,000); AID 2234; in the data active = inhibition above about 33%
# Target sequence (P03206 whole entry, looked up): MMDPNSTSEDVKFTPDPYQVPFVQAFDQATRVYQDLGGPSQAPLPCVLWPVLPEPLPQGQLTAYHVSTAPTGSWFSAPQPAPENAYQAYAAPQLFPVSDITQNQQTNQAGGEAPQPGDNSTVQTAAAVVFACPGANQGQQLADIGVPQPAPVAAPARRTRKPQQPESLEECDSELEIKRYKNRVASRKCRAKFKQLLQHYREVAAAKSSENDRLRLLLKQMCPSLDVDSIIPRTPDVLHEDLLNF
# UBC13 inh = UBC13 polyubiquitin chain formation inhibitors, primary screen, biochemical, TR-FRET, uHTS. inhibition, % at 20 µM. actives 0.47% (n = 330,000). Ubiquitin-conjugating enzyme E2 N (Homo sapiens), P61088; in the data active = inhibition above about 45%, passing the limit was not always enough; inconclusive = no clear call, values can overlap the other calls
# Target sequence (P61088 whole entry, looked up): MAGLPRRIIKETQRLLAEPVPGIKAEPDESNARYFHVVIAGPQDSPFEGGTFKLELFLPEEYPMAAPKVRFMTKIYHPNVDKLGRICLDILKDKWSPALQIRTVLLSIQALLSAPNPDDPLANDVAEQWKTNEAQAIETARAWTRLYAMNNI
# Apaf1 inhib = inhibitors of human Apaf-1 apoptosome, primary screen, biochemical, DEVD-Rh110 fluorescence, uHTS | reconstituted apoptosome caspase-3 activity | inhibition, % at 20 µM | actives 0.71% (n = 330,000); active = inhibition of at least 40% at 20 µM;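 also: plate controls were DMSO wells for no effect and DEVD-CHO caspase inhibitor wells for full effect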
#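 Material: reconstituted apoptosome with Apaf-1, cytochrome c, caspase-9, procaspase-3, dATP / Buffer or medium: pH 7.5 Hepes buffer with CHAPS, BSA, DTT / Also added: cytochrome c with DEVD-Rh110 / Schedule: compound with Apaf-1, dATP, procaspase-3 30 min, then 50 min reaction, room temperature / Technique: rhodamine 110 fluorescence at Ex 480/Em 540 nm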
# PREPL inhibitor = PREPL enzyme inhibitors, primary screen, biochemical, fluorescence polarization; inhibition, % at 5.96 µM; recombinant PREPL, fluorescence polarization activity-based probe; actives 0.68% (n = 320,000); Prolyl endopeptidase-like (Homo sapiens), Q4J6C6; AID 2751, 2010; in the data active = inhibition above about 43%;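 also: 0% = enzyme with DMSO and 100% = wells lacking enzyme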
# EBNA-1 inhibitor = EBNA-1 DNA-binding inhibitors, primary screen, biochemical, fluorescence polarization; inhibition, % at 14.8 µM; actives 0.34% (n = 300,000); in the data active = inhibition above about 28%
# The depositor's hits bear a star; ? = inconclusive; . = no result given; + = active, no number; ! = a repeat was not active.
SMILES,ZTA DNA inh,UBC13 inh,Apaf1 inhib,PREPL inhibitor,EBNA-1 inhibitor
CCOc1ccc(C2C(C(=O)c3ccc(C)o3)=C(O)C(=O)N2Cc2cccnc2)cc1 (stereo not given),5,-34,22,8,-6
C#CCOCCOCCOCCNc1nc(N2CCN(C(=O)[C@H](Cc3cc4ccccc4[nH]3)n3cc([C@@H](N)C(C)CC)nn3)CC2)nc(N2CCN(C(=O)[C@H](Cc3cc4ccccc4[nH]3)n3cc([C@@H](N)CC(C)C)nn3)CC2)n1 (stereo not given in full),15,61*,32,69*,4
O=C(NC(=S)Nc1ccc2oc(-c3ccncc3)nc2c1)c1ccccc1F,-2,-8,5,11,-18
Cc1ccc(NC(=O)Cn2nnc(C(=O)NCc3cccs3)c2N)cc1,5,6,-4,-1,6
Cc1cccc(-c2noc(CCCC(=O)Nc3ccc(C(N)=O)cc3)n2)c1,-6,3,-14,1,7
O=C(Nc1cccc(CNCCc2c[nH]c3ccccc23)c1)c1ccccc1Cl,-3,12,21,-23,3
COc1cc2c(cc1OC)C(c1ccc(-c3ccc(Cl)c(Cl)c3)o1)=NCC2,-2,5,41*,9,-10
COc1ccc(OS(=O)(=O)Cc2ccccc2)cc1,-7,1,8,-9,-5
Cc1ccc(N/N=C2\CC(=O)c3ccccc32)cc1Cl,-3,-60,76*,14,-7
COC(=O)c1[nH]c(=O)c2ccccc2c1O,-12,-5,91*,-3,6
O=C1c2ccccc2C(=O)C12OC2c1cccc2ccccc12 (stereo not given),-5,-47,94*,4,1
CCOc1ccc(C(=O)NC(=S)NCc2cccnc2)cc1,8,-10,4,-2,-6
Cc1noc(C)c1S(=O)(=O)Nc1ccccc1Cl,0,1,-8,9,-8
O=C(Cc1cc(=O)[nH][nH]1)N/N=C/C=C/c1ccccc1,-4,-2,48*!,16,17
COc1ccc2[nH]c3c(C)c4ccncc4c(C)c3c2c1,20,?,76*,33,-27
CC1=NN(c2ccccc2)C(=O)/C1=C/c1cc2cc(C)ccc2nc1N1CCCCC1,13,-63,94*,4,9
CCOc1ccc(OC(=O)NC(c2ccccc2)C(Cl)(Cl)Cl)cc1 (stereo not given),3,0,5,2,2
COc1ccc(CCN2CC(C(=O)NCc3cc(C)on3)CCC2=O)cc1 (stereo not given),.,4,-5,.,.
O=C(c1ccc(Cl)cc1)N1CCCC(C(=O)N2CCc3ccccc3C2)C1 (stereo not given),-9,4,-14,-6,2
CC(=O)N1CCc2c(sc(NC(=O)C3CC3)c2-c2nc3ccccc3s2)C1,0,-2,72*,15,2
CCn1c2ccccc2c2cc(NC(=O)c3ccc(=O)oc3)ccc21,7,-25,4,71*,-2
Cc1cccc(C)c1OCC(=O)NNC(=S)NC(=O)C1CC1,-15,85*,-5,9,9
Cc1ccc(-c2nc(CS(=O)CC(=O)N3CCN(c4ccc(F)cc4)CC3)c(C)o2)cc1 (stereo not given),6,4,6,-28,6
COc1ccc(C)cc1Nc1n[n+](-c2ccccc2)c(-c2cc(OC)c(OC)cc2Br)s1,-11,38,17,5,-6
CC(=O)[C@@H]1[C@@H]2C(=O)N(c3ccc(F)c(Cl)c3)C(=O)[C@@H]2C2c3ccccc3C=CN21 (stereo not given in full),-6,-18,72*,-1,-2
SMILES,ZTA DNA inh,UBC13 inh,Apaf1 inhib,PREPL inhibitor,EBNA-1 inhibitor
C/C(=C\C(=O)c1cccnc1)Nc1ccc(O)cc1,2,-9,5,81*,1
CN(Cc1cccc(C(F)(F)F)c1)C(=O)C1CCC(=O)N(CC2CCCCC2)C1 (stereo not given),-6,8,13,13,3
CCSc1nnc(N)s1,-6,-14,-10,-6,3
CN(CC(=O)NCC1CCCCC1)CC(=O)Nc1ccc(F)cc1,9,-6,17,1,.
CC(C)C(=O)Nc1cccc(-c2cn3ccsc3n2)c1,24,4,67*,1,7
C=CCN=c1scc(-c2ccccc2)n1/N=C/c1ccccn1,84*,13,5,13,9
O=C(CSc1ccsc1[N+](=O)[O-])N1CCN(c2ccc(Cl)cc2)CC1,-1,-5,6,44*,-14
COC(=O)c1c(NC(=O)COc2ccc(Cl)cc2)sc2c1CC(C)(C)NC2(C)C,3,43,61*,15,8
O=S(=O)(NCc1ccccn1)c1cc(Cl)ccc1Cl,6,-8,-2,-11,1
CC(=O)c1cc2c(cc1NC(=O)c1ccc(C)cc1)OCCO2,25,31,-4,7,5
O=C(CCC1N=C2c3ccccc3N=C(SCc3ccc(Cl)cc3)N2C1=O)NCc1ccco1 (stereo not given),12,15,41*,39,18
COc1ccc(/C=C2/C(=O)N(c3c(F)c(F)c(F)c(F)c3F)N=C2C)cc1,-19,-18,54*,5,-19
Cc1ccc(-c2nnc(Nc3ccc4c(c3)OCO4)c3ccccc23)cc1S(=O)(=O)NC(C)C,-6,-3,11,50*,-15
COc1ccc(NC(=O)CCl)cn1,2,-12,67*,3,5
Cc1cccc(C)c1NC(=O)COC(=O)c1c2c(nc3ccccc13)/C(=C\c1ccc3c(c1)OCO3)CCC2,4,.,.,71*,6
O=S(=O)(NCCC(c1ccc(F)cc1)c1ccco1)c1ccccc1 (stereo not given),26,-5,13,-9,6
CCCCOC(=O)Cn1c(=O)n(CC(=O)OCCCC)c2ccccc21,-1,2,-1,25,6
O=C(c1ccco1)[C@@H]1[C@@H]2C(=O)N(c3ccc(F)cc3)C(=O)[C@@H]2C2c3ccccc3C=CN21 (stereo not given in full),5,-14,83*,12,-3
CCOc1cccc(C(=O)Nc2cccc(-c3nnc(-c4ccccc4)o3)c2)c1,3,-1,0,-5,9
N#C[C@@H]1[C@@H]2C(=O)N(c3ccc4c(c3)OCCO4)C(=O)[C@@H]2C2c3ccccc3C=CN21 (stereo not given in full),-2,-24,78*,9,1
Cn1c(N2CCCC2)nc2c1c(=O)n(Cc1ccc(F)cc1)c(=O)n2C,13,-1,-1,7,-1
O=C(c1cc(-c2ccc(Cl)cc2Cl)on1)N1CCN(C(=O)c2ccco2)CC1,3,0,8,-1,-3
Cc1cc(NC(=O)c2cc3n(n2)C(C(F)(F)F)CC(c2ccc(Cl)c(Cl)c2)N3)no1 (stereo not given),2,-1,10,-1,27
CC(=O)Nc1ccc(OCC(O)Cn2c3ccccc3c3ccccc32)c(C)c1 (stereo not given),1,18,-5,45*,0
